According to ChEMBL document CHEMBL1131440, “Synthesis and potent antifolate activity and cytotoxicity of B-ring deaza analogues of the nonpolyglutamatable dihydrofolate reductase inhibitor Nalpha-(4-amino-4-deoxypteroyl)-Ndelta-hemiphthaloyl- L-ornithine (PT523)” (J Med Chem, 1998):

Assays:
Dihydrofolate reductase = target: T1, Dihydrofolate reductase (Homo sapiens, UniProt P00374); test: Compound was evaluated for the inhibition of Dihydrofolate reductase at concentration ranged from 0.15-0.50 uM
T1 sequence (P00374 whole entry): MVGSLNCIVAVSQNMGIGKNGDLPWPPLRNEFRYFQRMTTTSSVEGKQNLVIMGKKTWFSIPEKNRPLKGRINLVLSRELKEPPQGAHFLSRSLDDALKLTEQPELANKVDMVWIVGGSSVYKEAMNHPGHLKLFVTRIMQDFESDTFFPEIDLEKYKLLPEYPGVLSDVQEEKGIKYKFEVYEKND

[1] = Compound was tested for in vitro antitumor activity, using SCC25 human head and neck squamous carcinoma cells; format: functional; conditions: SCC-25
Procedure, shortened: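 Clonogenic assay: SCC25 cells exposed to graded drug concentrations for 72 h at 37 °C, 5% CO2, in DMEM with 10% FBS and hydrocortisone ([…]). Then replated as single cells at drug-dependent densities and grown in drug-free medium 10-14 days. Colonies stained with crystal violet; only colonies of ≥50 cells scored. IC50 is mean ± SD of ≥3 assays on different days.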

Nc1nc(N)c2c(Cl)c(CNc3ccc(C(=O)NC(CCCNC(=O)c4ccccc4C(=O)O)C(=O)O)cc3)ccc2n1 (stereo not drawn)
Ki (Dihydrofolate reductase): 0.11 pM | IC50 [1]: 330 pM

Nc1nc(N)c2nc(CNc3ccc(C(=O)NC(CCCNC(=O)c4ccccc4C(=O)O)C(=O)O)cc3)ccc2n1 (stereo not drawn)
Ki (Dihydrofolate reductase): 0.19 pM | IC50 [1]: 1200 pM

Cc1c(CNc2ccc(C(=O)NC(CCCNC(=O)c3ccccc3C(=O)O)C(=O)O)cc2)ccc2nc(N)nc(N)c12 (stereo not drawn)
Ki (Dihydrofolate reductase): 0.1 pM | IC50 [1]: 440 pM

Nc1nc(N)c2cc(CNc3ccc(C(=O)NC(CCCNC(=O)c4ccccc4C(=O)O)C(=O)O)cc3)cnc2n1 (stereo not drawn)
Ki (Dihydrofolate reductase): 0.41 pM | IC50 [1]: 1800 pM
